Assay outcomes (PubChem BioAssay)
Rows were chosen to be rich in hits. Some 3.9% of all compounds tested hit in one or more screens of this group.
TAAR1 agonist – agonists of human TAAR1; activation, % at 3 µM; CHO RD-HGA16 TAAR1, Fluo-8 calcium fluorescence; vehicle wells 0%, saturating PEA agonist 100%; 360,000 compounds, 0.99% hits; AID 624467;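 active means activation above the mean activation of all test compounds in the run plus 3 SD, cut at about 38% in these data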
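Assay system – CHO-derived RD-HGA16 cells with stable Gα16 and human TAAR1 · Compound dosing – one-point dosing at 3 µM (nominal) · Incubation – 17-24 h seeding, 75 min 37 °C dye, 30 min RT · Measured by – kinetic Fluo-8 calcium fluorescence · Control set – DMSO vehicle as 0%, PEA at EC100 as 100% · Repeats – single well for each compound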
OX1R antag-1 – human HCRTR1 antagonism; CHO/OX1R cells, Fluo-8 calcium fluorescence, orexin A; inhibition, % at 5 µM; 330,000 compounds, 0.43% hits; AID 434989;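 active means inhibition above its plate's threshold, mean inhibition of all tested compounds on the plate plus 3 SD, cut at about 37% in these data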;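 further: 0% = orexin A challenge wells and 100% = SB-334867-A antagonist wells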
Target sequence (O43613 whole entry, looked up): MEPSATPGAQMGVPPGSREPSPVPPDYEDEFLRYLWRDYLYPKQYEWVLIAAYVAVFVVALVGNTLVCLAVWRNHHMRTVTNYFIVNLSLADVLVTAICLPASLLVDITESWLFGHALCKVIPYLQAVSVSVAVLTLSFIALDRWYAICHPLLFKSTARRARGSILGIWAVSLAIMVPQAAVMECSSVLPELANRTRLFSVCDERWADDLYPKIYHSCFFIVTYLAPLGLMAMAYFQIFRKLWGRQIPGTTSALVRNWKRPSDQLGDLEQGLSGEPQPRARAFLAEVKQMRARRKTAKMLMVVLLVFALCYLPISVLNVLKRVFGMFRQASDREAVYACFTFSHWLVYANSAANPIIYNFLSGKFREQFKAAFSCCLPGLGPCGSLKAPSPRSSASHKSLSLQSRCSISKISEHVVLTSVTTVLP
TAAR1 antag – antagonists of human TAAR1; Q96RJ0; CHO RD-HGA16 TAAR1, Fluo-8 calcium fluorescence, antagonist; inhibition, % at 3 µM; 360,000 compounds, 1.5% hits;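 active means inhibition above a per-plate cutoff, the mean inhibition of test compounds on that plate plus 3 SD, cut at about 49% in these data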;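 further: 0% = DMSO plus EC80 beta-PEA response and 100% = DMSO alone without agonist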
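Test system: CHO RD-HGA16 cells bearing hTAAR1 | Reagent: β-PEA, EC80 | Compound dosing: 3 µM, single point | Schedule: Dye loading 75 min at 37 °C, then 30 min room temperature | Signal: Calcium fluorescence with Fluo-8 | Evaluation: Percent inhibition of PEA-evoked calcium signal, max/basal emission ratio | Control set: DMSO-only wells and EC80 β-PEA-stimulated wells | Repeats: Singlicate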
CHO parental Ca – signal in parental CHO cells, OX1R antagonist counter-screen; inhibition, % at 5.6 µM; parental CHO-K1, ATP-induced calcium, Fluo-8 fluorescence; 330,000 compounds, 0.63% hits; AID 463079;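 active means inhibition above that plate's mean sample inhibition plus 3 SD, cut at about 26% in these data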;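 further: 0% = ATP-challenged DMSO wells and 100% = DMSO wells without ATP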
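Material – parental CHO cells · Reagent – ATP stimulus · Compound – single nominal dose of 5.6 µM per compound · Detection – Fluo-8 fluorescence · Read-out basis – percent inhibition of calcium signal · Controls – ATP-challenged DMSO wells low, unchallenged DMSO wells high · Repeats – no replicates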
OX1R antag-2 – antagonists of human orexin 1 receptor (OX1R); O43613; OX1R-expressing cells, FRET antagonist read-out; inhibition, % at 6.6 µM; 330,000 compounds, 1.8% hits; AID 485270; in the data active means inhibition mostly above about 38%, no sharp cut-off; inactive means mostly below about 40%;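 further: 0% = agonist challenge alone and 100% = reference antagonist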
OX1R HTRF conf – OX1R (human) antagonism, HTRF confirmed. shares compounds with OX1R antag-2. OX1R-expressing cells, HTRF antagonist assay. 1,800 compounds, 49% hits. inhibition, % at 6.6 µM; in the data active means inhibition above about 55%;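 further: CHO cells expressing OX1R stimulated with orexin A at about EC80; 0% = agonist challenge alone and 100% = reference antagonist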
CHO-K1 HTRF – counter-screen for OX1R antagonists: effect in parental CHO-K1 cells; AID 493232; 1,800 compounds, 48% hits; shares compounds with OX1R antag-2; HTRF counterscreen; inhibition, % at 6.6 µM; in the data active means inhibition above about 17%;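 further: 0% = agonist challenge with vehicle and 100% = vehicle alone without agonist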
TAAR1 nonsel count – nonselective antagonist in TAAR1 antagonist counter-screen; counterscreen cell line, calcium fluorescence, antagonist mode; AID 651780; inhibition, % at 3 µM; 2,400 compounds, 77% hits; shares compounds with TAAR1 antag; in the data active means inhibition above about 22%;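 further: CHO-Ga16 host cells stimulated with ATP at an EC80 level; 0% = agonist EC80 plus vehicle and 100% = vehicle without agonist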
TAAR1 ant conf – confirmation of human TAAR1 antagonists | shares compounds with TAAR1 antag | TAAR1-expressing cells, fluorescence antagonist read-out | inhibition, % at 3 µM | 2,400 compounds, 40% hits | AID 651785; in the data active means inhibition above about 49%;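 further: CHO-Ga16 host cells challenged with agonist PEA near its EC80; 0% = agonist at EC80 plus vehicle and 100% = vehicle with no agonist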
Ga16 ag counter – nonselective Ga16 agonism, counter-screen; shares compounds with TAAR1 antag; Ga16-expressing cells, calcium fluorescence, agonist counterscreen; activation, % at 3 µM; 2,400 compounds, 18% hits; AID 651953; in the data active means activation above about 12%;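 further: 0% = vehicle wells and 100% = saturating stimulus response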
TAAR1 ag counter – counter-screen for human TAAR1 antagonists: TAAR1 agonists; shares compounds with TAAR1 antag; hTAAR1 cell line, fluorescence activation, agonist mode; activation, % at 3 µM; 2,400 compounds, 2% hits; AID 651955; in the data active means activation above about 37%;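 further: CHO cells stably expressing TAAR1 with calcium dye readout; 0% = DMSO vehicle and 100% = full agonist response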
* marks the source's active call; other numbers are inactive results; . = no result given; + = active, no number.

SMILES	TAAR1 agonist	OX1R antag-1	TAAR1 antag	CHO parental Ca	OX1R antag-2	TAAR1 nonsel count	TAAR1 ant conf	Ga16 ag counter	TAAR1 ag counter	others
CC(N)C(=O)NC1C2C(=C(O)CC(O)C2O)C(=O)OC1(C)C(Cl)Cl (stereo not drawn)	2	.	8	.	.	.	.	.	.
Cc1cccc(NP(=O)(Oc2ccccc2)Oc2ccccc2)c1C	5	4	73*	-2	17	24*	44	6	3
NNCc1ccccc1	13	.	-51	.	.	.	.	.	.
CCOC(=O)c1ccccc1N	0	-9	1	-7	9	.	.	.	.
COc1ccc(OC)c(NP(=O)(Oc2ccccc2)Oc2ccccc2)c1	0	.	-9	.	.	.	.	.	.
O=[N+]([O-])c1ccc(N2CCOCC2)c2ccncc12	2	-17	-24	-12	107*	.	.	.	.	OX1R HTRF conf=47;CHO-K1 HTRF=65*
COC(=O)C1CC(OC(C)=O)C(=O)[C@H]2C1(C)CC[C@H]1C(=O)OC(c3ccoc3)CC12C (stereo partly drawn)	0	.	14	.	.	.	.	.	.
O=C(NCCN1CCC2(CC1)C(=O)NCN2c1ccccc1)c1ccccc1F	2	.	-11	.	.	.	.	.	.
CCn1nc(-c2ccccc2)nc2c(=O)n(C)c(=O)nc1-2	.	-14	.	-7	+	.	.	.	.	OX1R HTRF conf=102*;CHO-K1 HTRF=95*
CCCCCn1c(=O)c(C(=O)Nc2ccccc2C)c(O)c2ccccc21	3	-8	14	-10	6	.	.	.	.
O=C1NC(=O)N(c2ccc3c(c2)OCO3)C(=O)/C1=C/c1ccc(N2CCCC2)o1	5	-2	9	2	92*	.	.	.	.	OX1R HTRF conf=46;CHO-K1 HTRF=75*
O=C1NCN(c2ccccc2)C12CCN(C(c1ccnc3ccccc13)c1nnnn1-c1ccc3c(c1)OCCO3)CC2 (stereo not drawn)	19	.	59*	.	.	29*	43	10	11
CC(C)(C)n1nnnc1C(CCc1ccccc1)N1CCC2(CC1)C(=O)NCN2c1ccccc1 (stereo not drawn)	1	.	13	.	.	.	.	.	.
CSCCC(c1nnnn1Cc1ccccc1)N1CCC2(CC1)C(=O)NCN2c1ccccc1 (stereo not drawn)	13	.	52*	.	.	28*	40	7	6
Cc1cccc(OP(=O)(NCc2ccccc2)Oc2cccc(C)c2)c1	7	-37	80*	2	40	34*	78*	13*	23
O=P(Nc1ccccc1)(Oc1ccccc1)Oc1ccccc1	8	-7	74*	-8	27	27*	59*	8	6
O=P(NC(c1ccccc1)c1ccccc1)(Oc1ccccc1)Oc1ccccc1	5	-19	64*	-14	17	32*	65*	7	4
COc1ccccc1OCCCn1cc(C(=O)c2ccco2)c2ccccc21	7	-26	54*	-35	41	27*	39	4	4
O=C(O)CC1OCC=C2CN3CCC45c6ccccc6NC4C1C2CC35 (stereo not drawn)	0	-5	3	-18	6	.	.	.	.
COC(=O)C1C(c2ccc(C)cc2)CC2CCC1N2C (stereo not drawn)	2	.	-2	.	.	.	.	.	.
CC(CC(C)(C)N1CC1)=NNC(=O)Nc1cccc2ccccc12	0	.	11	.	.	.	.	.	.
c1ccc(N2[C@@H]3CC[C@H]2c2ccccc2C3)cc1	1	.	-23	.	.	.	.	.	.
